# Measurements taken from the RNAGym collection of RNA variant scans (doi:10.1126/science.aae0568).
# Variants at the floor of the assay were thinned out.
# B1: tRNA (parent)
# chain: GUUCCGUUGGCGUAAUGGUAACGCGUCUCCCUCCUAAGGAGAAGACUGCGGGUUCGAGUCCCGUACGGAACG
# Variants of: B1
# Assay: yeast fitness relative to wild type (ratio to wild type); higher = fitter; tRNA-Arg(CCU), competitive growth, 37 C, YPD
# Procedure, shortened: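 Gene amplicons from the start population and from each of six end populations were read by 100-nucleotide paired-end sequencing. Those end populations came from pooled Saccharomyces cerevisiae strains carrying tRNA-Arg(CCU) gene variants at the native locus, competed in YPD at 37°C for 24 hours. Fitness relative to wild type was worked out from changes in genotype frequencies. Genotypes needed ≥ 100 starting reads, and estimates < 0.5 were set to 0.5.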
row,Variant,yeast fitness
1,GUUCCGUUGGCGUAAUGGUAAUGCGUCUCCGUCCUAAGGAGAAGACUGCGGGUUCGAGUCCCGUACGGAACG,0.834
2,GUUCCGUUGGCGUAAUGGUAACGUGUCUCCCUCCUAAGGAGAAGCCUGCGGGUUCGAGUCGCGUACGGAACG,≤ 0.5
3,GUUCCGUUGGUGUAAUGGUUACGUGUCUACCUCCUAAGGAGAAGACUGUGGGUUCGAGUCCCGUACGGAGCG,≤ 0.5
4,GUUCCGUUGGCGUAAUGGCAACGCGUCUCCCUCCCAAGGAGAAGACUGCGGGUUCGAGUCCCGUACGGAACG,0.81
5,GGUCCGUUGGCGUAAUGGUAACGCGUCUCACUCCUGAGCAGAAGACUGCGGGUUCGGGUCCCGUACGGAACG,0.709
6,GUUCCGUUGGCGUAAUGGUAACGCGUCUCGCUACUAAGGAGAAGACUGCGGGUUCCAGUCCCGUGCGGAACG,≤ 0.5
7,GUUCCGUUGGCGUAAUGGUACCGCGUCUCCCUCCUAAGGAGAAGACUGCGGGUUCGAGUCGCGUACGAAACG,≤ 0.5
8,GUUCCGUUGGCGUGAUGGUAACGCGUCUCCAUCCUAAGGAGAAGAUUGCGGGUUCCAGUCCCGUACGGUACG,≤ 0.5
9,GUUCCGUUGGCGUAAUGGUAACGCGUCUCCCUCCUAAGGAGCAGACUGCGGAUUCGAGUCCCGUACGGAACG,0.676
10,GUUCCGGUGGCGUAAUGGUAACGCGUCUCCCUCCUAGGGAGAAGACUGAGGGUUCGAGUCCCGUACGGAACG,≤ 0.5
11,GUUCCGUUGGCGUGAUGGUAACGUGUCUCCCUCCUAAGGAGCAGACUGCAGGUUCGAGUCCCGUACGGAACG,≤ 0.5
12,GUUCCGUUGGCGUAUUGGUAACGCGUCUCCCUCCUAAGGAGAAGACUGCGGGUUCGUGUCCCGUACGGAACG,0.666
13,GUUCCGUUGGCCUAAUGGUAACGCGUCGCCCUCCUAGGGAAAAGACUACGGGUUCGAGUCCCGUUUGGAACG,≤ 0.5
14,GUUCCGUUCGCGUAAUGGUAACGCGACUCCCUCCUAAGGAGAAGACCAUGGGUUCAAGUCCCGUACCGGACG,≤ 0.5
15,GUUCCGAUGGCGUAAUGGUAACGCGUCUCCCUGCUAAGGAGAAGACUGCGGGUUCGAGUGCCAUACGGAACG,≤ 0.5
16,GUUACGUUGGCGUAAUGGUAGCGCGUCUCCCUCCUAAGGAGAAGACUGCGGGUUCGAGUCCCGUUCGGAACG,0.668
17,GUUCCGUUGGCGUAAUGGUAGCGCGUCUCCCUCCUAAGGAGAAGACAGCGGGUUCGAGUCCCGUACGGAACG,0.822
18,GUUCCGUUGGCGUAAUGAUAACGCGUCUCCCACCUAAGGAGAAAACUGCGGGUUCGAGUCCCGUCCGGAACG,≤ 0.5
19,GUUCCCUUGGCGUAAUGGUAACGCGUCUCCCUCCUAAGGAGAAGCGUGCGGGUUUGAGUCCCGUACGGAACG,≤ 0.5

row,Variant,yeast fitness
1,GUUCCGUUGGCGUAAUGGUAACGCGUCUCCCUCCUAGGGAGAAGACUGCCGGUACGAGUCACGUACGGAACG,≤ 0.5
2,GUUCCGUUGGCGUAAUGGUAACGCGUCACCCUCCUAAGGUGAAGACUGCGGGUUCGAGUCCCGUACGGUACG,0.769
3,GUUCAGUUGGGGUAAUGGUAACGCGUCUCCCUCCUAUGGAGAAGACUGAGGGUUCGAGUCCCGUACGGAACG,0.515
4,GUUCCGUUGGCCUUAUGGUAACGCGUGUCCCUCCUAAGGAGAAGUGUGCGGGUUCAAGUCCCGUACGGAACG,≤ 0.5
5,GUUCAGUUGGCGUAAUGGUAACGCGUCUCCCUCCUAAGCAGAAGAGUGCGGGUUCGAGUCCCGUACGGAACG,0.547
6,GAUCCGUUGGUGUAAUGGUAACCCGUAUCCCUCCUAAGGAGAAGACUGCUGGUUCGAGUCCCGUACGGAACG,≤ 0.5
7,GUUACGUAGGCCUAAUGGCAACGCGUCUCUCUCCUAAGGAGAAGACAGCGGGUUCGAGUCCCGUUCGGAACG,≤ 0.5
8,GGUCAGUUGGCGUAAUGGAAACGCGUCUCGCUCCUAAGGAGAAGACUGCGGGUUUGAGUCCCGUACGCAACG,≤ 0.5
9,GUUCCGUUGGCGCAAUGGUAACACGUCUGCCUCCUAAGGAGAAGUCUGCGGGUUCGAGUCCUGUACGGAACG,≤ 0.5
10,GUUCCGUUGGCGUAAUGGUAUCGCGUCUCCCUUCUAAGGAGAAGACUGCGGGUUCGCGUCCCGUACGGAACG,≤ 0.5
11,GUUGCGUUGGCGUAAUGGUAACGCGUUUCCCUCCUAAGGAGAAGACUGCGGGUUCGAGUCCCGUACGGAACG,0.789
12,GUUCCGUUGGCGUAAUGGUAACGCGUCUCACUCCUAAGGAGAAGACUGCGGGUUCGAGUCUAGUACGGAGCG,≤ 0.5
13,GUUCCGUUGGCGUAAUGGUAACGCGUCUCCCUCCUUAGGAGAAGACUGAGGGUUCGAGUCCCGUACGGUACG,0.565
14,GUUCCGUUGGCGUAAUGGUAAAGCGUCUCCCUGCUAGGGAGAAGACUGCGGGUUCGAGUCCCGUACGGAACG,≤ 0.5
15,GUUCCGUCGGCGUAAUGAUAACGCGUUUCCCUCCUAAGGAGAAGACUGCGGGUUCGAGUCCCGUACGGAACG,0.531
16,GUUCCGUUGGCGUAAUGGUAACGCAUCUCCCUCCUAAGGAGAAGGCUACCGGUUCGAGUCCCGUACGGCACG,≤ 0.5
17,GUUCCGAUGGCGUAAUGGUAACGCGUCUCCCUCCUAAGGAGAAGACUGCGGGCUCGAGUCCCGUACGGAACG,0.604
18,GUUCUGUUGGCGUAAUGGUAACGCGUCUCCCUCAUAAGGAGAAGACUGCGGGUUCGAGUCCCAUACGGAACG,≤ 0.5
